The text below walks through data of ChEMBL document CHEMBL4699478, “7-Azaindolequinuclidinones (7-AIQD): A novel class of cannabinoid 1 (CB1) and cannabinoid 2 (CB2) receptor ligands” (Bioorg Med Chem Lett, 2020).

SMILES strings stand for the structures. The source made the active and inactive calls. No cut-off for these calls is given here.

What is called inhibition is the percentage by which the read-out fell short of the control. What is called Ki is the dissociation constant of the complex between target and ligand, obtained from inhibition or displacement.

In experiment [1] the target is T1, Cannabinoid receptor 2 (Homo sapiens, UniProt P34972). The experiment in a line: Inverse agonist activity at human CB2 receptor expressed in CHO cell membrane assessed as reduction in GTPgammaS binding at 10 uM by [35S]GTP-gammaS binding assay. It is filed as functional, cell membranes. The method, boiled down: (§1)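 [35S]GTPγS binding in CHO-hCB1 membranes (hCB1R) or CHO-hCB2 membranes (hCB2R). A single 10 μM concentration of ligand was tested for change in [35S]GTPγS binding relative to basal. Agonism was read as a rise above basal, inverse agonism as a fall below basal, and neutral activity as no significant change.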
T1 sequence (P34972 whole entry): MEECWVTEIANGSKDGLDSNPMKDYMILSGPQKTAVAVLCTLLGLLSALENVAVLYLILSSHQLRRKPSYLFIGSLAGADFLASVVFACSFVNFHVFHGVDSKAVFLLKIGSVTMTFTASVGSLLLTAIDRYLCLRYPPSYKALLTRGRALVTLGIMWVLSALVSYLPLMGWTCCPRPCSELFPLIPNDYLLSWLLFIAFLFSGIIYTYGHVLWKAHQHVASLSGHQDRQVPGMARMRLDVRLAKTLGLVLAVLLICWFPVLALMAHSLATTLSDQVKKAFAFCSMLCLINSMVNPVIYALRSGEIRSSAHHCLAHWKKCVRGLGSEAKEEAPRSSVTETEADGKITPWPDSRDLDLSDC

The target in experiment [2] is T2, Cannabinoid receptor 1 (Homo sapiens, UniProt P21554). The experiment in a line: Displacement of [3H]CP-55940 from CB1 receptor (unknown origin) at 1 uM by competitive binding assay. (In a radioligand displacement assay an active substance lowers the binding of a labelled ligand.)
T2 sequence (P21554 whole entry): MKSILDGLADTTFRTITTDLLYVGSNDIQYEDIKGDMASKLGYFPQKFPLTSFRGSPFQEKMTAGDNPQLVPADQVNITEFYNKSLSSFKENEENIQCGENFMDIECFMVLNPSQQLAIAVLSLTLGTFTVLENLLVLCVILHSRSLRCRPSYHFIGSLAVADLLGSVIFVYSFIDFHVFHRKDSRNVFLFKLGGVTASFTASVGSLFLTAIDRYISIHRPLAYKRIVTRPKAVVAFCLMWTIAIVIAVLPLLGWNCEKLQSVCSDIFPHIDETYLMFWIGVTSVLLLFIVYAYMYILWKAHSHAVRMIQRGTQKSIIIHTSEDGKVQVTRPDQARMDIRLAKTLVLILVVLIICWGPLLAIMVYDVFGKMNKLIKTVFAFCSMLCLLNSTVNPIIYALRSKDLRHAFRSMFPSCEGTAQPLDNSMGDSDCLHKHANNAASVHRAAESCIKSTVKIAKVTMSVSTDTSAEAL
For experiment [3], the target named is T1, Cannabinoid receptor 2. As to the kind of experiment: Displacement of [3H]CP-55940 from CB2 receptor (unknown origin) at 1 uM by competitive binding assay.
Experiment [4] addresses T1, Cannabinoid receptor 2. As to the kind of experiment: Binding affinity to human CB2 receptor expressed in CHO cell membrane at 10 uM by [35S]GTP-gammaS binding assay. It is filed as cell membranes. The method, boiled down:
as §1
For orientation: Binding of GTPγS marks nucleotide exchange on a G protein.

In experiment [5] the target is T2, Cannabinoid receptor 1. The experiment in a line: Displacement of [3H]CP-55940 from CB1 receptor (unknown origin) by competitive binding assay.
Experiment [6] addresses T2, Cannabinoid receptor 1. The experiment in a line: Binding affinity to human CB1 receptor expressed in CHO cell membrane at 10 uM by [35S]GTP-gammaS binding assay. It is filed as cell membranes. The method, boiled down:
as §1

Experiment [7] has as its target T1, Cannabinoid receptor 2. As to the kind of experiment: Displacement of [3H]CP-55940 from CB2 receptor (unknown origin) by competitive binding assay.
The species named for another experiment is Homo sapiens. The experiment in a line: Selectivity index, ratio of Ki for CB1 receptor (unknown origin) to Ki for CB2 receptor (unknown origin) by competitive binding assay.
Experiment [8] deals with T2, Cannabinoid receptor 1. The experiment in a line: Inverse agonist activity at human CB1 receptor expressed in CHO cell membrane assessed as reduction in GTPgammaS binding at 10 uM by [35S]GTP-gammaS binding assay. It is filed as functional, cell membranes. The method, boiled down:
as §1

In experiment [9] the target is T1, Cannabinoid receptor 2. The experiment in a line: Neutral antagonist activity at human CB2 receptor expressed in CHO cell membrane at 10 uM by [35S]GTP-gammaS binding assay. It is filed as cell membranes. Particulars: filed as antagonist. The method, boiled down:
as §1

For experiment [10], the target named is T2, Cannabinoid receptor 1. As to the kind of experiment: Neutral antagonist activity at human CB1 receptor expressed in CHO cell membrane at 10 uM by [35S]GTP-gammaS binding assay. It is filed as cell membranes. Particulars: filed as antagonist. The method, boiled down: as §1
Experiment [11] has as its target T1, Cannabinoid receptor 2. The experiment in a line: Agonist activity at human CB2 receptor expressed in CHO cell membrane assessed as increase in GTPgammaS binding at 10 uM by [35S]GTP-gammaS binding assay. It is filed as functional, cell membranes. The method, boiled down:
as §1

Experiment [12] concerns the target T2, Cannabinoid receptor 1. As to the kind of experiment: Agonist activity at human CB1 receptor expressed in CHO cell membrane assessed as increase in GTPgammaS binding at 10 uM by [35S]GTP-gammaS binding assay. It is filed as functional, cell membranes. The method, boiled down: as §1

As to `COc1ccc(C(=O)c2c(C)n(CCN3CCOCC3)c3cc(I)ccc23)cc1`, at Cannabinoid receptor 2 [1] (filed as inverse agonist), the outcome was Active.

For the molecule `OC1/C(=C/c2cn(Cc3ccccc3)c3ncccc23)N2CCC1CC2` (racemic), the inhibition on Cannabinoid receptor 1 [2] and at Cannabinoid receptor 2 [3] was 0% throughout.

Consider `O=C1/C(=C/c2cn(Cc3ccc(F)cc3)c3ncccc23)N2CCC1CC2`, for which the outcome on Cannabinoid receptor 2 [4] and on Cannabinoid receptor 1 [6] was Active. Besides, the Ki stood at 218 nM at Cannabinoid receptor 1 [5] and 23.7 nM on Cannabinoid receptor 2 [7]. Also, in the experiment listed under Homo sapiens, the Ratio Ki turned out to be 9.2. In addition, the inhibition on Cannabinoid receptor 1 [2] stood at 87.6%; on Cannabinoid receptor 2 [3], 100%.

Regarding `O=C1/C(=C/c2cn(Cc3ccc(Cl)cc3)c3ncccc23)N2CCC1CC2`, the Ki on Cannabinoid receptor 1 [5] came out at 704 nM; on Cannabinoid receptor 2 [7], 115 nM. Further, the result on Cannabinoid receptor 1 [8] (filed as inverse agonist) and at Cannabinoid receptor 2 [1] (filed as inverse agonist) was Active. Further, the Ratio Ki in the experiment filed under Homo sapiens stood at 6.1. For the same molecule, the inhibition is 68.9% at Cannabinoid receptor 1 [2] (filed as inverse agonist) and 74.8% at Cannabinoid receptor 2 [3] (filed as inverse agonist).

Turning to `O=C1/C(=C/c2cn(CCN3CCOCC3)c3ncccc23)N2CCC1CC2`, the figures for the inhibition at Cannabinoid receptor 1 [2] and at Cannabinoid receptor 2 [3] were 0% and 7.92%, respectively.

Take `Cc1c(C(=O)NN2CCCCC2)nn(-c2ccc(Cl)cc2Cl)c1-c1ccc(I)cc1`: the result on Cannabinoid receptor 1 [8] (filed as inverse agonist) was Active.

Take `N#Cc1ccc(Cn2cc(/C=C3/C(=O)C4CCN3CC4)c3cccnc32)cc1`: the inhibition on Cannabinoid receptor 1 [2] worked out at 55.7%; at Cannabinoid receptor 2 [3], 64.1%.

As to `O=C1/C(=C/c2cn(Cc3ccccc3)c3ncccc23)N2CCC1CC2`, the Ki on Cannabinoid receptor 1 [5] turned out to be 2900 nM; on Cannabinoid receptor 2 [7], 110 nM. The outcome on Cannabinoid receptor 2 [9] and at Cannabinoid receptor 1 [10] was Active. Besides, the result at Cannabinoid receptor 1 [8], on Cannabinoid receptor 2 [1], on Cannabinoid receptor 2 [11] and on Cannabinoid receptor 1 [12] was inactive. Besides, in the experiment listed under Homo sapiens, the Ratio Ki worked out at 26.3. The results for the inhibition at Cannabinoid receptor 1 [2] and at Cannabinoid receptor 2 [3] (filed as antagonist) were 15.1% and 79.9%, respectively.

In the case of `OC1/C(=C/c2cn(Cc3ccc(Cl)cc3)c3ncccc23)N2CCC1CC2` (racemic), the inhibition on Cannabinoid receptor 1 [2] is 58.2%; at Cannabinoid receptor 2 [3], 58.5%.

Regarding `O=C1/C(=C/c2cn(Cc3ccc(Br)cc3)c3ncccc23)N2CCC1CC2`, the values for the Ki on Cannabinoid receptor 1 [5] and at Cannabinoid receptor 2 [7] were 1110 nM and 625 nM, respectively. Further, the result at Cannabinoid receptor 2 [9] and on Cannabinoid receptor 1 [8] (filed as inverse agonist) was Active. In addition, the Ratio Ki in the experiment listed under Homo sapiens came to 1.8. Besides, the figures for the inhibition on Cannabinoid receptor 1 [2] (filed as inverse agonist) and on Cannabinoid receptor 2 [3] (filed as antagonist) were 74.2% and 67.6%, respectively.

Take `O=C1/C(=C/c2cn(CCN3CCCC3)c3ncccc23)N2CCC1CC2`: the inhibition worked out at 39.4% at Cannabinoid receptor 1 [2] and 56.6% at Cannabinoid receptor 2 [3].

Regarding `COc1ccc(Cn2cc(/C=C3/C(=O)C4CCN3CC4)c3cccnc32)cc1`, the inhibition at Cannabinoid receptor 1 [2] stood at 22.4%; at Cannabinoid receptor 2 [3], 27.5%.

For the molecule `O=C1/C(=C/c2cn(Cc3cccc(C(F)(F)F)c3)c3ncccc23)N2CCC1CC2`, the inhibition on Cannabinoid receptor 1 [2] was 42.5%; on Cannabinoid receptor 2 [3], 56.7%.
